# Rows were chosen to be rich in hits. Some 1.8% of all compounds tested hit in one or more screens of this group.
# SUMO1-SIM PPI – modulators of SUMO1 protein-protein interactions, primary screen, biochemical, uHTS; 360,000 tested, 0.33% active; AID 602429, 2012; Small ubiquitin-related modifier 1 (Homo sapiens), P63165; SUMO1 binding to a labelled peptide, TR-FRET, 1 h; inhibition, % at 20 µM; in the data active = inhibition above about 37%
# LMPTP inh – LMPTP phosphatase inhibitors, primary screen, biochemical, fluorescence intensity, uHTS | AID 651560, 2012 | recombinant LMPTP-A, OMFP fluorogenic substrate | inhibition, % at 20 µM | Low molecular weight phosphotyrosine protein phosphatase (Homo sapiens), P24666 | 360,000 tested, 0.22% active;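 active = compounds that cut the enzyme signal by at least half of the control window in the single-dose screen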;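 also: plate controls were DMSO wells with enzyme plus substrate for no effect and substrate without enzyme for full effect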
#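 Assay system: LMPTP-A, protein tyrosine phosphatase of low molecular weight / Medium: pH 6.0 Bis-Tris buffer with DTT and Triton X-100 / Schedule: 50 min enzyme reaction at room temperature, protected from light / Measured by: endpoint fluorescence intensity from OMFP dephosphorylation / Read-out basis: % inhibition relative to no-enzyme and uninhibited control wells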
# Scp-1 inhibitor – Scp-1 phosphatase inhibitors, primary screen, biochemical, colorimetric, uHTS. Carboxy-terminal domain RNA polymerase II polypeptide A small phosphatase 1 (Homo …. Recombinant Scp1, phosphopeptide, malachite green phosphate absorbance. inhibition, % at 20 µM. 340,000 tested, 0.88% active. AID 493091, 2011;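 active = inhibition above about 50% at 20 µM, limit read from the data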;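 also: plate controls were DMSO wells with enzyme for no effect and wells lacking enzyme for full effect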
#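 System: SCP-1 catalytic domain; Reagent: Phospho 17-mer peptide substrate; Doses: one concentration, 20 µM, with 1.0% DMSO; Incubation: 45 min room-temperature reaction, 5 min colour, 30 min stabiliser; Signal: Phosphate-binding colour reagent, absorbance read at 630 nm.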
# HKDC1 inh – HKDC1 hexokinase inhibitors, primary screen, biochemical, fluorescence, uHTS; Q2TB90; inhibition, % at 20 µM; AID 493160, 2011; recombinant HKDC1, G6PDH/diaphorase resazurin coupled fluorescence; 340,000 tested, 0.16% active;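 active = inhibition above about 35% when tested at 20 µM, limit read from the data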;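 also: plate controls were DMSO wells with enzyme for no effect and DMSO wells lacking enzyme for full effect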
#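 test system = in-house recombinant HK5 (HKDC1) enzyme | amount = HKDC1 at 5 µg/mL | control set = DMSO-enzyme wells negative, buffer-substituted wells positive | compound = one dose of 20 µM, 1% DMSO | schedule = reaction time 90 min, room temperature, protected from light | technique = resorufin fluorescence at 613 nm | reagent = glucose with 1 mM ATP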
# STEP inh – STEP phosphatase inhibitors, primary screen, biochemical, fluorescence intensity, uHTS | Tyrosine-protein phosphatase non-receptor type 5 (Homo sapiens), P54829 | recombinant STEP, OMFP fluorogenic substrate | inhibition, % at 20 µM | 360,000 tested, 0.25% active | AID 588621, 2011;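 active = inhibition at 20 µM, scaled per plate between control wells, above about 37%, limit read from the data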;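 also: 0% = DMSO with enzyme and substrate and 100% = substrate only without enzyme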
#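 material = STEP tyrosine phosphatase | reagent = fluorogenic phosphatase substrate OMFP at 25 µM final | doses = single compound dose of 20 µM, 1% DMSO final | schedule = 20 min reaction, room temperature, in the dark | measured by = fluorescence, 480/540 nm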
# DNMT1 block – human DNMT1 methyltransferase inhibitors, primary screen, biochemical, molecular beacon, fluorescence, HinP1I cleavage, uHTS. AID 588458, 2011. DNA (cytosine-5)-methyltransferase 1 (Homo sapiens), P26358. inhibition (reported as % activation of signal), % at 10 µM. 360,000 tested, 0.83% active; in the data active = inhibition above about 50%
# Scp1 confirm – Scp-1 phosphatase inhibitors, retest, confirmation, biochemical, colorimetric, single concentration | inhibition, % at 20 µM | 2,500 tested, 61% active | AID 540281, 2011 | recombinant SCP-1 catalytic domain, phosphate release, malachite green absorbance | shares compounds with Scp-1 inhibitor;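 also: plate controls were DMSO with enzyme for no effect and buffer wells lacking enzyme for full effect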
# Scp-1 MG ctr – colorimetric readout interference by compounds, confirmation, artefact control for Scp-1 inhibitor project, biochemical, single concentration | shares compounds with Scp-1 inhibitor | Colorimetric interference counterscreen, malachite green absorbance 630 nm | apparent inhibition (interference), % at 20 µM | 2,500 tested, under 10 active | AID 540313, 2011;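 also: compounds added after enzyme reaction finished so only phosphate colour detection is probed; plate controls were DMSO wells with completed Scp-1 reaction for no effect and substrate wells lacking enzyme for full effect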
# Scp1 DSF – Scp-1 binding by thermal shift, confirmation, orthogonal assay for Scp-1 inhibitor project, biophysical, differential scanning fluorimetry; shares compounds with Scp-1 inhibitor; Recombinant SCP1, Sypro Orange thermal shift Tm; thermal shift relative to vanadate control, % at 40 µM; 1,500 tested, 25% active; AID 540329, 2011;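 active = substances whose mean melting-temperature shift, as a percentage of the reference inhibitor's shift, reaches about 5.3%, limit read from the data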;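 also: 0% = Tm of DMSO wells and 100% = Tm with sodium orthovanadate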
# DNMT1 inh conf – DNMT1 methyltransferase inhibitor retest, confirmation, biochemical, molecular beacon, fluorescence, single concentration | shares compounds with DNMT1 block | DNMT1 molecular beacon HinP1I cleavage | inhibition, % at 10 µM | 2,300 tested, 8% active | AID 602385, 2012;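 active = average inhibition of at least 30% in the single-concentration confirmation test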
# Beacon interf – shows spectral interference in the DNMT1 beacon assay; shares compounds with DNMT1 block; DNMT1 molecular beacon spectral interference counterscreen, fluorescence 485/520; activation (fluorescence interference), % at 10 µM; 2,300 tested, 1% active;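 active = activation of at least 30% at 10 µM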;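 also: DNMT1 catalytic domain with a HinP1I cleavage step and a FAM/dabcyl DNA beacon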
# The depositor's hits bear a star; nt = no result shown.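 The calls were made as follows, unless noted: active = inhibition of at least 30% at 20 µM; inactive = the rest.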
SMILES,SUMO1-SIM PPI,LMPTP inh,Scp-1 inhibitor,HKDC1 inh,STEP inh,DNMT1 block,Scp1 confirm,Scp-1 MG ctr,Scp1 DSF,DNMT1 inh conf,Beacon interf
COc1ccc(-c2nnc(NC(=O)c3cccs3)s2)c(OC)c1,12.8,45.4,96.3*,-1.5,14.2,80.1*,67.3*,-16.1,-18.4,2.2,-4.4
CCCn1c(N)c(N(CCOC)C(=O)c2cc(-c3ccco3)nc3ccccc23)c(=O)[nH]c1=O,-4.8,2.0,20.0,0.1,1.8,10.7,nt,nt,nt,nt,nt
CC1OC(COCc2ccccc2)Cc2[nH][nH]c(=O)c21 (centres undefined),-2.3,-0.7,nt,nt,nt,nt,nt,nt,nt,nt,nt
O=C(N/N=C\C=C\c1ccc(Br)cc1)c1ccc2c(c1)OCO2,44.6*,56.6*,94.9*,12.6,97.8*,81.4*,93.5*,-3.5,-2.6,nt,nt
CCc1ccc(NC(=O)COC(=O)/C=C/c2ccco2)cc1,-6.7,4.8,67.4*,-2.1,17.5,50.1*,62.6*,-0.5,0.2,3.1,2.5
O=C(CCCC(=O)c1ccccc1)Nc1ccc(F)cc1,-4.5,-1.5,-12.3,-2.7,1.1,4.8,nt,nt,nt,nt,nt
Cc1cc(C)n2nc(C(=O)N/N=C/c3ccccc3Cl)nc2n1,-23.1,-0.9,-1.7,-0.1,1.6,0.8,nt,nt,nt,nt,nt
O=C1NN(c2ccccc2)C(=O)/C1=C/c1ccc(-c2ccc(Cl)c(C(=O)O)c2)o1,20.0,9.5,69.7*,4.8,18.1,85.2*,62.3*,-8.5,13.8*,11.8,0.3
O=C(CSc1cccc[n+]1[O-])Nc1cc2c(cc1Cl)C(=O)c1ccccc1C2=O,41.1*,50.1*,84.9*,16.2,48.6*,92.1*,10.8,-20.2,nt,2.0,-10.4
Cc1ccc(C(=O)O)cc1-c1ccc(C=C2C(=O)c3ccccc3C2=O)o1,13.3,13.3,79.3*,17.8,41.8*,72.5*,46.9*,-23.2,12.1*,6.8,-0.3
Cc1ccc(-n2nc(-c3ccco3)cc2C(=O)O)cc1,25.0,8.9,66.0*,2.2,24.5,156.3*,58.4*,-15.9,7.0*,15.5,-1.1
CN(CCOC(=O)/C=C/c1ccco1)Cc1ccccc1,0.5,0.3,65.6*,-8.9,3.0,78.0*,52.9*,-8.2,1.2,9.0,-2.9
CC(C)(C)Cc1nnc(NC(=O)Cc2cccs2)s1,3.0,21.0,57.7*,-5.0,8.4,55.9*,62.9*,-20.8,7.2*,8.5,1.5
